# Reference: PubChem BioAssay
# Activity calls are given as the source filed them. Unless noted, no stated cut-off is given here; in the data, active means inhibition above about 30%; inactive means the rest.
# Experiments:
# [1] = Her2 expression decrease, cell viability multiplex – SKBR3 breast tumor cells, AlphaScreen, ATP viability, primary screen (AID 461;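 active means Her2 level under about 52% in both replicate screens, with viability over 70% of control, limit read from the data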;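 on Her2 level: lower value means less Her2 protein in the cells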;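 on viability: percent of carrier control wells set as 100% viability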); settings: SKBR3 Her2 protein level, 18-24 h, measured here: SKBR3 viability, ATP luminescence, at 10 µM
# [2] = target: Receptor tyrosine-protein kinase erbB-2 (Homo sapiens) (UniProt P04626); experiment: as above; settings: 18-24 h, at 10 µM, stronger effect = lower value
# [3] = reduced viability of SK-BR-3 breast cancer cells – cell-based, 24 h, human, pilot screen (AID 572;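 active means viability at or below 10% of carrier control in both of two separate runs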;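 further: compound exposure lasted between 18 and 24 h rather than exactly 24 h; 100% = carrier-treated control wells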); settings: SK-BR-3 viability, CellTiter-Glo luminescence, at 10 µM, stronger effect = lower value
# [4] = HUVEC growth inhibition – cell-based, human, primary screen (AID 575;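 active means viability at or below 30% in both replicate assays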;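 further: 100% = median of untreated cell wells with 0.1% DMSO on each plate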); settings: HUVEC proliferation, CellTiter-Glo luminescence, 72 h; at 10 µM; stronger effect = lower value
# In short: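 System: primary human umbilical vein endothelial cells; Quantity: 1250 endothelial cells in each well; Buffer or medium: supplemented EBM, 2% fetal bovine serum; Doses: one dose, 10 µM final, 0.1% DMSO; Incubation: 72 h compound incubation; Technique: ATP-based CellTiter-Glo luminescent read; Evaluation: percent of median DMSO-control luminescence; Controls: vehicle and MePR control wells.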
# [5] = H69AR cell proliferation blockers – human, duplicate replicates, primary screen (AID 580;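 active means viability at or under a set limit in both replicates, limit being median viability minus 3 SD, cut at about 48% in these data, passing the limit was not always enough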;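 further: 100% = mean luminescence of untreated wells and 0% = no signal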); settings: H69AR lung tumor cells viability, ATP luminescence, 72 h; at 10 µM; stronger effect = lower value
# [6] = MRP1 drug-resistance reversers in H69AR cells – cell-based, doxorubicin co-treatment, pilot screen (AID 601;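 active means viability loss from added drug above about 55%, and viability with drug at most 40%, in both replicates, limit read from the data, passing the limit was not always enough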); settings: CellTiter-Glo, 72 h, at 10 µM; for differential viability (reversal): stronger effect = higher value
# [7] = yeast transport mutant growth inhibition pilot in 384-well plates, post-Golgi transport modulator project (AID 636; in the data active means inhibition above about 31%); settings: absorbance 615 nm, about 18 h, stronger effect = higher value
# [8] = growth suppression of yeast trafficking mutant, preliminary HTS, modulators of trafficking downstream of Golgi apparatus project, 1536-format plate, OD 615 nm (AID 637); settings: yeast transport mutant growth, absorbance 615 nm, 18 h; stronger effect = higher value
# [9] = H69AR cells + 2 uM doxorubicin, measured here: viability with 2 uM doxorubicin, stronger effect = lower value
# [10] = H69AR cells, compound alone cytotoxicity
# Receptor tyrosine-protein kinase erbB-2 (Homo sapiens), sequence (P04626 whole entry, looked up): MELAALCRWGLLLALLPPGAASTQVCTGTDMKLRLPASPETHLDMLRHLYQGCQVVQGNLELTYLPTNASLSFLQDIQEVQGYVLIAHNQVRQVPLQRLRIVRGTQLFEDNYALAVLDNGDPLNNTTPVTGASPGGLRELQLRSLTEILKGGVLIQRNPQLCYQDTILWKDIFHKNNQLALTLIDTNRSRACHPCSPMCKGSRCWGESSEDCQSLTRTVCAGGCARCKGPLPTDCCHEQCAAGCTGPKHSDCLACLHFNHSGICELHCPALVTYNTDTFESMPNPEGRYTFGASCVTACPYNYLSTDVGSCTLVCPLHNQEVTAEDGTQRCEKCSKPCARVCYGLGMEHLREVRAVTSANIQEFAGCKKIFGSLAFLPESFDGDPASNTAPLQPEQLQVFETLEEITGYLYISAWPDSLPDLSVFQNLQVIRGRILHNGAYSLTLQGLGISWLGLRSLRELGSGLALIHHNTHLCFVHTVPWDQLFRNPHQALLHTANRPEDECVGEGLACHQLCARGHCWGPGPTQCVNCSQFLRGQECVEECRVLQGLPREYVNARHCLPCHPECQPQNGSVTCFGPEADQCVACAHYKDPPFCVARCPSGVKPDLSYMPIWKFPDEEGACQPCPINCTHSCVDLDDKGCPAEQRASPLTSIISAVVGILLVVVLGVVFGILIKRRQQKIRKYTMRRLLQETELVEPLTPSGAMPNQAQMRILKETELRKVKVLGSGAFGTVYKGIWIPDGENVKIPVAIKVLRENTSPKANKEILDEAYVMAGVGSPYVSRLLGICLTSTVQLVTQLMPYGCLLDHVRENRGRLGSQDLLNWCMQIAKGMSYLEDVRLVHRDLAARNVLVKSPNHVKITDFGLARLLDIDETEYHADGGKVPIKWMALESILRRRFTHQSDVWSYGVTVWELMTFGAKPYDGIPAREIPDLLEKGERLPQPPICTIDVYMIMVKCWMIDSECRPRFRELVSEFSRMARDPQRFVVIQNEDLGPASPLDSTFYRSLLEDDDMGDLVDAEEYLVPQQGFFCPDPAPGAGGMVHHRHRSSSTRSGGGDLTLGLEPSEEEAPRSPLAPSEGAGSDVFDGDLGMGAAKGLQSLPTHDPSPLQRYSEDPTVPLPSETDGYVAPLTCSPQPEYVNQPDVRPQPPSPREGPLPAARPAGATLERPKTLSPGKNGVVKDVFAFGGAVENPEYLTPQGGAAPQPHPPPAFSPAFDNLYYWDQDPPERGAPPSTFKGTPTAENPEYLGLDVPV
SMILES,viability [1] [%],Her2 level [2],viability [3],viability [4],viability [5],differential viability (reversal) ([6]; H69AR cells + 2 uM doxorubicin),"viability [6, 9] [%]","viability [6, 10] [%]",inhibition [7],inhibition [8]
O=C(NCCC1=CCCCC1)C1CC(=O)N(C2CCCCCC2)C1 (stereo not given),98,110% (inactive),98% (inactive),104% (inactive),99.5% (inactive),11% (inactive),88.5,99.5,-1.15% (inactive),-0.67% (inactive)
Cc1ccc(S(=O)(=O)NCCC(=O)OCn2nnc3ccccc3c2=O)cc1,95.5,82.5% (inactive),95.5% (inactive),83.8% (inactive),95.1% (inactive),-13.1% (inactive),108,95.1,-2.37% (inactive),1.27% (inactive)
CC(=O)Nn1c(C)nnc1-n1nc(C)cc1C,126,112% (inactive),126% (inactive),77.5% (inactive),97.8% (inactive),4.38% (inactive),93.4,97.8,-1.95% (inactive),-1.64% (inactive)
COc1cc(OC)c(C(=O)Nc2ncn[nH]2)cc1OC,102,122% (inactive),102% (inactive),95.4% (inactive),95% (inactive),-6.38% (inactive),101,95,1.97% (inactive),-6.72% (inactive)
Cc1cc(C)c2c(CC(=O)NCc3ccco3)coc2c1,94,81.5% (inactive),94% (inactive),71.3% (inactive),91.1% (inactive),1.32% (inactive),89.8,91.1,-6.27% (inactive),-6.03% (inactive)
COc1ccc2c(c1)Sc1ccccc1N2CCN(C)C,88.5,86.5% (inactive),88.5% (inactive),59.1% (inactive),68.8% (inactive),-3.43% (inactive),72.3,68.8,-5.39% (inactive),-6.29% (inactive)
CCc1nnc(NC(=O)c2ccc(S(=O)(=O)NC3CCCCC3)cc2)s1,86.5,69.5% (inactive),86.5% (inactive),74% (inactive),80.1% (inactive),43% (inactive),37.1,80.1,-5.68% (inactive),-8.33% (inactive)
CS(=O)(=O)Nc1ccc(C(=O)NCCc2ccccc2)cc1,96.5,94.5% (inactive),96.5% (inactive),102% (inactive),98.3% (inactive),12.9% (inactive),85.4,98.3,-3.47% (inactive),-3.55% (inactive)
COc1cc(OC)cc(C(=O)NCCN2CCOCC2)c1,105,92% (inactive),105% (inactive),98.3% (inactive),94.1% (inactive),1.49% (inactive),92.6,94.1,-4.47% (inactive),-4.36% (inactive)
O=C(NCc1nnc(SCC(=O)N2CCCCCC2)o1)c1ccco1,104,100% (inactive),104% (inactive),101% (inactive),111% (inactive),18.3% (inactive),92.8,111,-4.27% (inactive),-0.48% (inactive)
COc1ccc(-n2nc(C(=O)Nc3ccc4c(c3)OCO4)c3c4ccccc4n(C)c3c2=O)cc1,99,88.5% (inactive),99% (inactive),98% (inactive),92.6% (inactive),-10.9% (inactive),104,92.6,-3.03% (inactive),-1.45% (inactive)
CN(C)S(=O)(=O)c1ccc(/C(O)=C2/C(=O)C(=O)N(CCN3CCCCC3)C2c2cccnc2)cc1 (stereo not given),87,166% (inactive),87% (inactive),92.1% (inactive),87.3% (inactive),-3.39% (inactive),90.7,87.3,6.54% (inactive),11.3% (inactive)
CNC(=O)c1nnn(Cc2ccccc2)c1NC(C)=O,97.5,105% (inactive),97.5% (inactive),104% (inactive),88.9% (inactive),-7.25% (inactive),96.1,88.9,1.35% (inactive),12.5% (inactive)
Cc1cc(C)n(-c2nc3nonc3nc2-n2nc(C)cc2C)n1,91.5,83% (inactive),91.5% (inactive),83.3% (inactive),105% (inactive),14.7% (inactive),90.3,105,-2.5% (inactive),-3.17% (inactive)
CCn1nnc(NC(=O)c2cc3ccccc3o2)n1,103,103% (inactive),103% (inactive),97.2% (inactive),101% (inactive),11.5% (inactive),90,101,-4.19% (inactive),-9% (inactive)
Cc1ccc(S(=O)(=O)NCC(=O)N(CC(=O)NC2CCCCC2)Cc2ccco2)cc1,135,100% (inactive),135% (inactive),91% (inactive),93.9% (inactive),2.62% (inactive),91.3,93.9,-5.87% (inactive),4.76% (inactive)

SMILES,viability [1] [%],Her2 level [2],viability [3],viability [4],viability [5],differential viability (reversal) ([6]; H69AR cells + 2 uM doxorubicin),"viability [6, 9] [%]","viability [6, 10] [%]",inhibition [7],inhibition [8]
Cc1cc(C)n(-c2nnc(C)n2/N=C/c2ccccc2F)n1,94,89% (inactive),94% (inactive),110% (inactive),98.3% (inactive),13.3% (inactive),84.9,98.3,-7.07% (inactive),4.59% (inactive)
O=C(CCN1C(=O)C2C3C=CC(C3)C2C1=O)N1CCN(c2ccccc2Cl)CC1 (stereo not given),97,89.5% (inactive),97% (inactive),82.3% (inactive),96% (inactive),8.21% (inactive),87.8,96,-5% (inactive),-3.17% (inactive)
COc1ccc(N2CC(C(=O)Nc3ccc(F)cc3F)CC2=O)cc1 (stereo not given),102,93.5% (inactive),102% (inactive),108% (inactive),96.6% (inactive),5.19% (inactive),91.4,96.6,-3.47% (inactive),1.13% (inactive)
CCCOc1ccc(/C(O)=C2/C(=O)C(=O)N(CCCOC)C2c2ccncc2)cc1 (stereo not given),98,84% (inactive),98% (inactive),110% (inactive),94.5% (inactive),7.81% (inactive),86.7,94.5,-9.46% (inactive),3.67% (inactive)
CCOC(=O)N1CCN(C(=O)CSc2cc(C)nc3c(-c4ccccc4OC)c(C)nn23)CC1,79.5,90% (inactive),79.5% (inactive),94% (inactive),73.3% (inactive),48.5% (inactive),24.8,73.3,-0.26% (inactive),-1.43% (inactive)
CCc1ccc(CNCc2cccnc2)cc1,91,100% (inactive),91% (inactive),91.2% (inactive),92.4% (inactive),6.96% (inactive),85.4,92.4,-1.82% (inactive),-2% (inactive)
Cc1ccc(-c2noc(CCC(=O)NC3CCCc4ccccc43)n2)cc1 (stereo not given),75,85.5% (inactive),75% (inactive),83.6% (inactive),92.5% (inactive),6.05% (inactive),86.4,92.5,-4.87% (inactive),-4.67% (inactive)
Cc1ccc(CCC(=O)Nc2ccc(S(N)(=O)=O)cc2)o1,87.5,116% (inactive),87.5% (inactive),98.4% (inactive),109% (inactive),7.87% (inactive),101,109,1.33% (inactive),6.23% (inactive)
CCCCCCC1/C(=N/O)CCC1C(=O)OC (stereo not given),108,95.5% (inactive),108% (inactive),109% (inactive),83.2% (inactive),-1.02% (inactive),84.2,83.2,-8.44% (inactive),-5.71% (inactive)
c1ccc2c(c1)CNC1(CCCCC1)C2,103,94.5% (inactive),103% (inactive),103% (inactive),102% (inactive),12.9% (inactive),88.6,102,-8.63% (inactive),1.27% (inactive)
CC(=O)N1CCc2cc(S(=O)(=O)CCC(=O)N3CCN(c4ccccn4)CC3)ccc21,91.5,98% (inactive),91.5% (inactive),105% (inactive),98% (inactive),6.38% (inactive),91.6,98,4.67% (inactive),12% (inactive)
c1ccc(-c2nn3c(Cn4nnc5ccccc54)nnc3s2)nc1,102,114% (inactive),102% (inactive),75.6% (inactive),101% (inactive),9.54% (inactive),91.5,101,-2.89% (inactive),-2.67% (inactive)
Cc1ccc(-c2cc(C(=O)O)n[nH]2)o1,95.5,128% (inactive),95.5% (inactive),98.7% (inactive),99.3% (inactive),-1.46% (inactive),101,99.3,-3.01% (inactive),-0.16% (inactive)
Cc1ccccc1-c1nc(CN2CCC(C(=O)NCc3cccnc3)CC2)c(C)o1,88.5,82.5% (inactive),88.5% (inactive),85.7% (inactive),87.1% (inactive),0.825% (inactive),86.3,87.1,-1.71% (inactive),0% (inactive)
CCOC(=O)c1c(C)c(C(=O)NCC2CCCO2)c(C)n1C (stereo not given),100,82.5% (inactive),100% (inactive),83.5% (inactive),92.2% (inactive),11.9% (inactive),80.3,92.2,-1.71% (inactive),1.59% (inactive)
